Assay results taken from ChEMBL document CHEMBL1156047, “Diastereoisomers of 2-benzyl-2, 3-dihydro-2-(1H-inden-2-yl)-1H-inden-1-ol: potential anti-inflammatory agents” (2009).

What was measured:
[1] = system: Mus musculus; assay: Antiinflammatory activity against arachidonic acid-induced ear edema in Balb/C mouse at 300 ug/ear administered topically 1 hr before arachidonic acid challenge measured after 60 mins; assay type: functional
Outline: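 Topical application in 100 µL acetone (compound 300 µg, indomethacin 300 µg positive control, vehicle alone) to mouse ear; oedema induced with arachidonic acid (4 mg). Ear width measured with a micrometer screw gauge before and 60 min after induction. Oedema expressed as percentage of normal by comparing left and right ear widths. n = 4–8 per group.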

[2] = system: Ileum; assay: Muscle relaxant activity in potassium-depolarized guinea pig ileum assessed as inhibition of calcium-induced contraction at 10 nM; assay type: functional; details: Cavia porcellus
Outline: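 Isolated guinea-pig ileum, depolarised with potassium, in which calcium (2.5 mM) induced a sustained contraction. The agent was applied at 1 × 10^-8 M, and activity was expressed as percent inhibition of the calcium contracture. Values are given as mean with SEM, n = 6.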

[3] = system: RBL-2H3; assay: Antiinflammatory activity against calcium ionophore A23187-induced beta-hexosaminidase release from rat RBL2H3 cells after 30 mins; assay type: functional, cell-based
Outline: (§1)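 RBL-2H3 cells plated at 1 × 10⁵ cells/cm² in 24-well plates and allowed to adhere ≥3 h. Medium replaced with fresh medium containing calcium ionophore A23187 plus compound (0.3–50 µM range; DMSO 0.5% solvent control). Incubation 30 min, 37 °C, 5% CO₂. Supernatant β-hexosaminidase measured with p-nitrophenyl N-acetyl-glucosaminide in citrate pH 4.5 for 1 h at 37 °C, stopped with NaOH, read at 405 nm. Values are % of total (Triton X-100 lysate), spontaneous release subtracted. Triplicate.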

[4] = system: RBL-2H3; assay: Antiinflammatory activity against calcium ionophore A23187-induced beta-hexosaminidase release from rat RBL2H3 cells at 10 uM after 30 mins; assay type: functional; details: RBL-2H3, 0.5 h; outline: as §1
[5] = system: Ileum; assay: Muscle relaxant activity in potassium-depolarized guinea pig ileum assessed as inhibition of calcium-induced contraction at 10 uM; assay type: functional; details: Cavia porcellus
Outline: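 Isolated guinea-pig ileum depolarised with potassium; sustained contraction induced by calcium (2.5 mM). Test compounds at 1 × 10⁻⁵ M, with nifedipine 1 × 10⁻⁸ M as reference. Result expressed as % inhibition of the calcium contracture. Mean ± SEM, n = 6–12.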

[6] = system: RBL-2H3; assay: Antiinflammatory activity against calcium ionophore A23187-induced beta-hexosaminidase release in rat RBL2H3 cells at 50 uM after 30 mins; assay type: functional; details: RBL-2H3, 0.5 h; outline: as §1

Row | SMILES | inhibition (INH) [1] [%] | inhibition at 0.01 µM [2] [%] | inhibition [3] | inhibition at 10 µM [4] [%] | inhibition at 10 µM [5] [%] | inhibition at 50 µM [6] [%]
1 | COc1ccc2c(c1)c(CC(=O)O)c(C)n2C(=O)c1ccc(Cl)cc1 [INDOMETHACIN] | 50 |  |  |  |  | 
2 | COC(=O)C1=C(C)NC(C)=C(C(=O)OC)C1c1ccccc1[N+](=O)[O-] [NIFEDIPINE] |  | 48.1 |  |  |  | 
3 | O[C@H]1c2ccccc2C[C@]1(Cc1ccccc1)C1=Cc2ccccc2C1 | 45 |  | Dose-dependent effect | 45 | 18.9 | 96
4 | O[C@H]1c2ccccc2C[C@@]1(Cc1ccccc1)C1=Cc2ccccc2C1 | 59 |  | Dose-dependent effect | 40 | 36.4 | 75
